What was measured:
[1] = biological target: Estrogen receptor (Homo sapiens) (UniProt P03372); assay: Inhibition of human ERalpha at 3 uM
Outline: (§1)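 Counter-screen binding/enzyme panel at single 3 μM, n=2; results as percent inhibition. Species per target as listed (rat NMDA, GABAA sites; human receptors, transporters; rabbit ACE).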

Homo sapiens = species: Homo sapiens; conditions: 3 uM
[2] = biological target: AP2-associated protein kinase 1 (Homo sapiens) (UniProt Q2M2I8); assay: Inhibition of AAK1 at 3 uM
[3] = biological target: BMP-2-inducible protein kinase (Homo sapiens) (UniProt Q9NSY1); assay: Inhibition of BIKE at 3 uM
Rattus norvegicus = species: Rattus norvegicus; conditions: 3 uM
[4] = biological target: Serine/threonine-protein kinase Nek9 (Homo sapiens) (UniProt Q8TD19); assay: Inhibition of NEK9 at 3 uM
[5] = biological target: Testis-specific serine/threonine-protein kinase 1 (Homo sapiens) (UniProt Q9BXA7); assay: Inhibition of TSSK1 at 3 uM
[6] = biological target: Activin receptor type-2B (Homo sapiens) (UniProt Q13705); assay: Inhibition of ACVR2B at 3 uM
Sequence of Activin receptor type-2B (Homo sapiens) (Q13705 whole entry): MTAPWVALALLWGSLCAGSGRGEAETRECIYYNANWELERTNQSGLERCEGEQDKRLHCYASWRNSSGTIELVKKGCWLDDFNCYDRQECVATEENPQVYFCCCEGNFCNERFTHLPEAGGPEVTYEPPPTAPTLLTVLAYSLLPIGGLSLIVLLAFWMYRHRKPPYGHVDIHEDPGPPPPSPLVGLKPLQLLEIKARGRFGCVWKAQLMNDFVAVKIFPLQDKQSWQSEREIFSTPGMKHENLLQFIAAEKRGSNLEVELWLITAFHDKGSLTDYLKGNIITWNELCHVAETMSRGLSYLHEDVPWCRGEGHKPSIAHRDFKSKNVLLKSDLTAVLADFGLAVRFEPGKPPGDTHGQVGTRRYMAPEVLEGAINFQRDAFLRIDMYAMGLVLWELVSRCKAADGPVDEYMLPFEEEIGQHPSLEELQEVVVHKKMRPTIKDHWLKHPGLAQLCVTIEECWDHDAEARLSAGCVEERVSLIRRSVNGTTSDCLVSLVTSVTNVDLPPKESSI

[7] = biological target: Tyrosine-protein kinase receptor Tie-1 (Homo sapiens) (UniProt P35590); assay: Inhibition of TIE1 at 3 uM
[8] = biological target: Dual specificity protein kinase CLK1 (Homo sapiens) (UniProt P49759); assay: Inhibition of CLK1 at 3 uM
[9] = biological target: Calcium/calmodulin-dependent protein kinase type 1D (Homo sapiens) (UniProt Q8IU85); assay: Inhibition of CAMK1D at 3 uM
[10] = tested on: Mast/stem cell growth factor receptor Kit (Homo sapiens), P10721 [D816V]; assay: Inhibition of KIT D816V mutant at 3 uM
[11] = biological target: Serine/threonine-protein kinase 33 (Homo sapiens) (UniProt Q9BYT3); assay: Inhibition of STK33 at 3 uM
[12] = biological target: Serine/threonine-protein kinase Nek6 (Homo sapiens) (UniProt Q9HC98); assay: Inhibition of NEK6 at 3 uM
[13] = biological target: Proto-oncogene tyrosine-protein kinase Src (Homo sapiens) (UniProt P12931); assay: Inhibition of SRC at 3 uM
[14] = biological target: Serine/threonine-protein kinase 32B (Homo sapiens) (UniProt Q9NY57); assay: Inhibition of YANK2 at 3 uM
[15] = biological target: Tyrosine-protein kinase CSK (Homo sapiens) (UniProt P41240); assay: Inhibition of CSK at 3 uM
[16] = biological target: Sodium-dependent serotonin transporter (Homo sapiens) (UniProt P31645); assay: Inhibition of human SERT at 3 uM
Sequence of Sodium-dependent serotonin transporter (Homo sapiens) (P31645 whole entry, looked up): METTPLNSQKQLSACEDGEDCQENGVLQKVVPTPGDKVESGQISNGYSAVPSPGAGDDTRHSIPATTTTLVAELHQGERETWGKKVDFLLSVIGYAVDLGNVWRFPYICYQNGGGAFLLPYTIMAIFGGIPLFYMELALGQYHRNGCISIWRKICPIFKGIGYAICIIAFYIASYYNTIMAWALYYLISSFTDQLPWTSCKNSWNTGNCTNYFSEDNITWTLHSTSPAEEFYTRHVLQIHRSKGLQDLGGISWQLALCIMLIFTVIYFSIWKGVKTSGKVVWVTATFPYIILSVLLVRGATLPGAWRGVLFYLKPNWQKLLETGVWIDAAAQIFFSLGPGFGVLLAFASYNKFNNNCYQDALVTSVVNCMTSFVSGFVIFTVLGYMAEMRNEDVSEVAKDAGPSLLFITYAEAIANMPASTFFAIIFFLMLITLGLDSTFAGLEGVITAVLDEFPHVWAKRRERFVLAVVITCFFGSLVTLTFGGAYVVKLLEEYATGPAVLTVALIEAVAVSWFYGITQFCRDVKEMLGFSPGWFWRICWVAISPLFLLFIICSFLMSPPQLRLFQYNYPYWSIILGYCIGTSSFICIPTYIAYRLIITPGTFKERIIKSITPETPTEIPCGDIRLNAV

[17] = biological target: 5'-AMP-activated protein kinase catalytic subunit alpha-1 (Homo sapiens) (UniProt Q13131); assay: Inhibition of AMPKalpha1 at 3 uM
[18] = tested on: Tyrosine-protein kinase ABL1 (Homo sapiens), P00519 [E255K]; assay: Inhibition of ABL1E255K mutant at 3 uM
[19] = biological target: Casein kinase I isoform epsilon (Homo sapiens) (UniProt P49674); assay: Inhibition of CSNK1E at 3 uM
[20] = biological target: TGF-beta receptor type-1 (Homo sapiens) (UniProt P36897); assay: Inhibition of TGFBR1 at 3 uM
[21] = biological target: Membrane-associated tyrosine- and threonine-specific cdc2-inhibitory kinase (Homo sapiens) (UniProt Q99640); assay: Inhibition of PKMYT1 at 3 uM
Sequence of Membrane-associated tyrosine- and threonine-specific cdc2-inhibitory kinase (Homo sapiens) (Q99640 whole entry): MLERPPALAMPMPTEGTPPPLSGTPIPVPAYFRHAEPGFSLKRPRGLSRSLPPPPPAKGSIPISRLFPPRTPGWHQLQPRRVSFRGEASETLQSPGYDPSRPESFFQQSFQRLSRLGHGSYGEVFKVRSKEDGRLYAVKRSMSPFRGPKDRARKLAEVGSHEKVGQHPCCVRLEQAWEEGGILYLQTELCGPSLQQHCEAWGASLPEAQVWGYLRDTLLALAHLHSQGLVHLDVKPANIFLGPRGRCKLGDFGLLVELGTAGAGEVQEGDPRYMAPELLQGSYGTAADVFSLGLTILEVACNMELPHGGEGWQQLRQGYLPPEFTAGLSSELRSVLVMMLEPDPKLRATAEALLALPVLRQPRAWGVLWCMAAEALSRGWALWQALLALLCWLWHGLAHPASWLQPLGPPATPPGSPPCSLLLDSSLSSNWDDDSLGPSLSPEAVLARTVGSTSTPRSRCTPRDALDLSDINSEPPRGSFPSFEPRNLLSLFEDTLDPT

[22] = biological target: Myosin-IIIb (Homo sapiens) (UniProt Q8WXR4); assay: Inhibition of MYO3B at 3 uM
[23] = biological target: Tyrosine-protein kinase Srms (Homo sapiens) (UniProt Q9H3Y6); assay: Inhibition of SRMS at 3 uM
[24] = biological target: 5-hydroxytryptamine receptor 2A (Homo sapiens) (UniProt P28223); assay: Inhibition of human 5HT2 receptor at 3 uM; outline: as §1
CYP1A2 = biological target: T1, CYP1A2 (Homo sapiens, UniProt P05177); assay: Inhibition of human CYP1A2 at 10 uM; format: ADME
T1 sequence (P05177 whole entry): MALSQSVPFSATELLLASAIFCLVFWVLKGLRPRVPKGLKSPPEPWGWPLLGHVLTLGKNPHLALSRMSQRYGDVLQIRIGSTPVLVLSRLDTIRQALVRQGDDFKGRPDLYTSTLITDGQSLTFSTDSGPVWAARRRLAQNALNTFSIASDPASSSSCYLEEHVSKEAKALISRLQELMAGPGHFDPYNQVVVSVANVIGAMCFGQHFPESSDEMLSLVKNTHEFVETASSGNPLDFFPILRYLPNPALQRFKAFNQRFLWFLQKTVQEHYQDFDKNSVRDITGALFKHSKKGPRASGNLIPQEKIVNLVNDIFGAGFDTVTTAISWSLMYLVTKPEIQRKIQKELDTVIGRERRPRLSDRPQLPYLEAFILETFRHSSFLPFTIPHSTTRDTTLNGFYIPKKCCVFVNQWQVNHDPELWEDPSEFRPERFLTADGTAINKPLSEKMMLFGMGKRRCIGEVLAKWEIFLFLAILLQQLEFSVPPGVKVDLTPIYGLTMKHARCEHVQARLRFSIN

[25] = biological target: Receptor-interacting serine/threonine-protein kinase 1 (Homo sapiens) (UniProt Q13546); assay: Inhibition of RIPK1 at 3 uM
[26] = biological target: Wee1-like protein kinase 2 (Homo sapiens) (UniProt P0C1S8); assay: Inhibition of WEE2 at 3 uM
[27] = biological target: Serine/threonine-protein kinase SIK2 (Homo sapiens) (UniProt Q9H0K1); assay: Inhibition of SNF1LK2 at 3 uM
[28] = biological target: Calcium/calmodulin-dependent protein kinase kinase 2 (Homo sapiens) (UniProt Q96RR4); assay: Inhibition of CAMKK2 at 3 uM
Sequence of Calcium/calmodulin-dependent protein kinase kinase 2 (Homo sapiens) (Q96RR4 2-588 limits assumed): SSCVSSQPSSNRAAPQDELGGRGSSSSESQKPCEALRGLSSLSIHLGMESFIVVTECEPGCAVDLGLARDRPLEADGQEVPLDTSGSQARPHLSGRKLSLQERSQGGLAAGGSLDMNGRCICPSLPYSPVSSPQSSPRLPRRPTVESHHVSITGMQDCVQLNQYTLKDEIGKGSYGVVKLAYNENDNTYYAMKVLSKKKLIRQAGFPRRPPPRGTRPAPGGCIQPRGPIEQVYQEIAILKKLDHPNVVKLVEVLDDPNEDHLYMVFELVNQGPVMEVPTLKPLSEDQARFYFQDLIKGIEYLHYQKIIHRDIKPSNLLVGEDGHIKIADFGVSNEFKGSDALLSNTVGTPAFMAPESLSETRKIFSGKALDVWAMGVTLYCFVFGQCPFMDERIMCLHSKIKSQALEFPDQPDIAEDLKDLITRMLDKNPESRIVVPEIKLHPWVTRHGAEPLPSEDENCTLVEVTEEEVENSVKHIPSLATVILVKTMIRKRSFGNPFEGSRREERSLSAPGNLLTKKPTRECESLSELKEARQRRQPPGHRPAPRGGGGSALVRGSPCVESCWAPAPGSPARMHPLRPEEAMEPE

[29] = biological target: Serine/threonine-protein kinase STK11 (Homo sapiens) (UniProt Q15831); assay: Inhibition of LKB1 at 3 uM
[30] = biological target: Pro-epidermal growth factor (Homo sapiens) (UniProt P01133); assay: Inhibition of human EGF at 3 uM; outline: as §1
[31] = biological target: Proto-oncogene tyrosine-protein kinase ROS (Homo sapiens) (UniProt P08922); assay: Inhibition of ROS1 at 3 uM
Sequence of Proto-oncogene tyrosine-protein kinase ROS (Homo sapiens) (P08922 whole entry): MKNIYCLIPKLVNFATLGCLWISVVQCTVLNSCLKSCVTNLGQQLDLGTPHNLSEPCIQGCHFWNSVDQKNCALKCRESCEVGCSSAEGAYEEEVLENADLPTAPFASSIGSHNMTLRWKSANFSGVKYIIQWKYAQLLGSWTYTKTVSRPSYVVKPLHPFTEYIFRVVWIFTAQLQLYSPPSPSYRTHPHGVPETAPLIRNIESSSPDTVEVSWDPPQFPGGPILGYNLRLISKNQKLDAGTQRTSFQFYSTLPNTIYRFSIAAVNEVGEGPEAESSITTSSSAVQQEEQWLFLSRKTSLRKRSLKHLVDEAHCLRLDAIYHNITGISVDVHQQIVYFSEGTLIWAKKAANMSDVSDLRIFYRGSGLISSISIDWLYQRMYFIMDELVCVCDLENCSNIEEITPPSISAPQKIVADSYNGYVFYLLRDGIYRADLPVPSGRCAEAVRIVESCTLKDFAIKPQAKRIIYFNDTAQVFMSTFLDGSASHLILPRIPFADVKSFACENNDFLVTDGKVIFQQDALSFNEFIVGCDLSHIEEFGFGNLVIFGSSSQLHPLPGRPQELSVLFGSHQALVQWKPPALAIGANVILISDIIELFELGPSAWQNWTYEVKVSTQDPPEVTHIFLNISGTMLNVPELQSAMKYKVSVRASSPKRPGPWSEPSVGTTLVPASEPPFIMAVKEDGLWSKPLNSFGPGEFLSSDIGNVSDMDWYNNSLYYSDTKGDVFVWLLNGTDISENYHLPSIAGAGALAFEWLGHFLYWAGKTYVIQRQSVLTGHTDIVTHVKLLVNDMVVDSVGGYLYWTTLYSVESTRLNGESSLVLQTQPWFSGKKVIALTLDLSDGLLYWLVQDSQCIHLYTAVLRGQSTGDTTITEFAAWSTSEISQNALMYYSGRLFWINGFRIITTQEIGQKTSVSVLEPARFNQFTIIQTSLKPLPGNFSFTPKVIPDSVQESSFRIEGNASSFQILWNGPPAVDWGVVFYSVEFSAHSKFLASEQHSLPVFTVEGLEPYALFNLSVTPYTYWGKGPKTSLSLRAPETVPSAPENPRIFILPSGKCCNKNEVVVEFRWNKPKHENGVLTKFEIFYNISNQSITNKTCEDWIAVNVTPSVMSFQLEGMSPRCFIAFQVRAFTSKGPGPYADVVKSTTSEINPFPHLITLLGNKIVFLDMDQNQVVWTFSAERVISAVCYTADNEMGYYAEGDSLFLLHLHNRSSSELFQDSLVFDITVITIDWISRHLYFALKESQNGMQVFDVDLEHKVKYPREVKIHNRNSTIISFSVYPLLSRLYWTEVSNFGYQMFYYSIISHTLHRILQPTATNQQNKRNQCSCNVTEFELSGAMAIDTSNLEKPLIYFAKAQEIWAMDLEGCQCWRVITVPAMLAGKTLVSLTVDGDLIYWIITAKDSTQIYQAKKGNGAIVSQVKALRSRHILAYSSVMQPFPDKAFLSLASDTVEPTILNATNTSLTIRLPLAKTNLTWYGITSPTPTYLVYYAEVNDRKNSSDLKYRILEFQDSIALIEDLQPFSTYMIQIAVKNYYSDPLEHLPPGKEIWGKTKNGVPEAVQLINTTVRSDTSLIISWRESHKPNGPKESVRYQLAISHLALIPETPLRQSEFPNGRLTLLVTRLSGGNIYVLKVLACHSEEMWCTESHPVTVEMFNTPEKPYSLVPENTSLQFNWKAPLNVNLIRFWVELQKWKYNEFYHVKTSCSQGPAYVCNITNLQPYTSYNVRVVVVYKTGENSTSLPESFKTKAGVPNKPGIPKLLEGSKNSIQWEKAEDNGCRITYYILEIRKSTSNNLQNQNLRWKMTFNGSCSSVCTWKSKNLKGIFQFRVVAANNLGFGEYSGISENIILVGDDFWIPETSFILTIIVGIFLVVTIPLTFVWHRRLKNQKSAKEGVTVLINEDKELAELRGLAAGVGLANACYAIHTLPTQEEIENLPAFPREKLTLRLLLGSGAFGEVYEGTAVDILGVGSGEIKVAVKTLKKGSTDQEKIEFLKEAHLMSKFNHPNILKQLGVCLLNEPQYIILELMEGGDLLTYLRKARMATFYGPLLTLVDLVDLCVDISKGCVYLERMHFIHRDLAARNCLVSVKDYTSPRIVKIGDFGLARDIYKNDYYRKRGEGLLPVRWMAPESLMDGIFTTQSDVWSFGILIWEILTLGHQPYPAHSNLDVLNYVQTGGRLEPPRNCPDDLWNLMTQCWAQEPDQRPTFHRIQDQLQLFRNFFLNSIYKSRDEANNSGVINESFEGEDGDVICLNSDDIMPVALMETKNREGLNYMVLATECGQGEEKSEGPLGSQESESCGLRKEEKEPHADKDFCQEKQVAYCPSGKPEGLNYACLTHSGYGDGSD

[32] = biological target: D(3) dopamine receptor (Homo sapiens) (UniProt P35462); assay: Inhibition of human dopamine D3 receptor at 3 uM; outline: as §1
Sequence of D(3) dopamine receptor (Homo sapiens) (P35462 whole entry): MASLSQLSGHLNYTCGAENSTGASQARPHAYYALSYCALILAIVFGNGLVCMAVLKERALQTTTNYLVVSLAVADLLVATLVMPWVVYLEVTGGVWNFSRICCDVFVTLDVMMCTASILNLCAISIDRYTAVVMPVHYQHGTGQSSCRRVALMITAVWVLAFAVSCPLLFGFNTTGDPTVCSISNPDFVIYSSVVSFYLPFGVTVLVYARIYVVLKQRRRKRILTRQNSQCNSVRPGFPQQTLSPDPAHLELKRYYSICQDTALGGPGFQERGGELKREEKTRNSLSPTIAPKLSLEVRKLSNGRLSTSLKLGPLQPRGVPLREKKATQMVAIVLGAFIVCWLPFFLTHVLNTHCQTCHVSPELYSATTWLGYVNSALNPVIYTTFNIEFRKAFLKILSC

Sus scrofa = species: Sus scrofa; conditions: 25 uM
[33] = biological target: Mitogen-activated protein kinase 1 (Homo sapiens) (UniProt P28482); assay: Inhibition of ERK2 at 3 uM
Outline: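 Single-concentration kinase panel scoring: each value is the percentage of enzyme activity remaining relative to a DMSO-only control. An activity statistically indistinct from DMSO control was scored "no hit".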

CYP2D6 = CYP2D6 (Homo sapiens, UniProt P10635); assay: Inhibition of human CYP2D6 at 10 uM; format: ADME
[34] = biological target: Activin receptor type-2A (Homo sapiens) (UniProt P27037); assay: Inhibition of ACVR2A at 3 uM

SMILES: CN(C)CCOc1cc(-c2cn[nH]c2)ccc1NC(=O)C1COc2ccccc2O1 (centres undefined) [SR-3677]
- inhibition [1]: -2%
- inhibition (Homo sapiens): 7%
- inhibition [2]: < 10%
- inhibition [3]: < 10%
- inhibition (Rattus norvegicus): 17%
- inhibition [4]: < 10%
- inhibition [5]: < 10%
- inhibition [6]: < 10%
- inhibition [7]: < 10%
- inhibition [8]: 94.9%
- inhibition [9]: < 10%
- inhibition [10]: < 10%
- inhibition [11]: < 10%
- inhibition [12]: < 10%
- inhibition [13]: < 10%
- inhibition [14]: < 10%
- inhibition [15]: < 10%
- inhibition [16]: 3%
- inhibition [17]: < 10%
- inhibition [18]: < 10%
- inhibition [19]: < 10%
- inhibition [20]: < 10%
- inhibition [21]: < 10%
- inhibition [22]: < 10%
- inhibition [23]: < 10%
- inhibition [24]: 2%
- inhibition at 10 µM (CYP1A2): 46%
- inhibition [25]: < 10%
- inhibition [26]: < 10%
- inhibition [27]: < 10%
- inhibition [28]: < 10%
- inhibition [29]: < 10%
- inhibition [30]: -1%
- inhibition [31]: < 10%
- inhibition [32]: 15%
- inhibition (Sus scrofa): 90%
- inhibition [33]: < 10%
- inhibition at 10 µM (CYP2D6): 75%
- inhibition [34]: < 10%

Source: ChEMBL document CHEMBL1142492 (J Med Chem, 2008)
